Holding throughout (assay type): functional, cell-based
The test system of experiment [1] is P388. As to the kind of experiment: Cytotoxicity against drug-sensitive mouse P388 cells. In a few lines:
(§1)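 Murine leukemia P388 lines were tested: the drug-sensitive strain (P388/S), the adriamycin-resistant line (P388/ADR) and the vincristine-resistant line (P388/VCR). Cytotoxicity was expressed as IC50.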

For experiment [2], the system named is P388. As to the kind of experiment: Cytotoxicity against adriamycin-resistant mouse P388 cells in absence of 0.1 ug/mL adriamycin. The essentials:
as §1

The test system of experiment [3] is P388. As to the kind of experiment: Cytotoxicity against vincristine-resistant mouse P388 cells in absence of 0.004 ug/mL vincristine. The essentials: as §1
Experiment [4] relates to P388. As to the kind of experiment: Cytotoxicity against adriamycin-resistant mouse P388 cells in presence of 0.1 ug/mL adriamycin.
For experiment [5], the system named is P388. The experiment can be described thus: Cytotoxicity against vincristine-resistant mouse P388 cells in presence of 0.004 ug/mL vincristine.

In brackets after ≈: the same amount, converted by molar mass.

The IC50 is the point on the concentration scale where inhibition reaches its midpoint. In the case of `CC(=O)O[C@@H]1OC(=O)C2=CC[C@H]3C(C)(C)CCC[C@]3(C)[C@H]21`, the IC50 in the experiment on P388 [1] is 10.2 µg/mL (≈ 34.9 µM); with P388 [2], 8 µg/mL; in the experiment on P388 [3] it was 10.2 µg/mL (≈ 34.9 µM); in the experiment on P388 [4], 10.1 µg/mL; in the experiment with P388 [5], 9 µg/mL.
`CC1(C)CCC[C@]2(C)C3=C(CC[C@@H]12)C(=O)O[C@@H]3O`: the IC50 is 3.2 µg/mL (≈ 12.8 µM) with P388 [1]; 2.5 µg/mL in the experiment on P388 [2]; 2.5 µg/mL (≈ 9.99 µM) in the experiment with P388 [3]; 2.5 µg/mL in the experiment with P388 [4]; 2.5 µg/mL with P388 [5].
Take `CC1(C)CCC[C@]2(C)C3=C(C(=O)OC3O)[C@H](O)C[C@@H]12` (mixture of isomers) [DENDOCARBIN L/DENDOCARBIN M]: the IC50 in the experiment with P388 [1], with P388 [2], in the experiment on P388 [3], in the experiment on P388 [4] and with P388 [5] was above 25 µg/mL each time.
Regarding `CC1(C)CCC[C@]2(C)[C@@H]3C(=CC[C@@H]12)C(=O)O[C@H]3O` [DENDOCARBIN A], the IC50 in the experiment on P388 [1], with P388 [2], with P388 [3], in the experiment on P388 [4] and with P388 [5] was above 25 µg/mL each time.
For `CC1(C)C[C@H](O)C[C@]2(C)[C@H]3C(=O)OCC3=CC[C@@H]12` [DENDOCARBIN B], the IC50 in the experiment on P388 [1] worked out at 11.5 µg/mL (≈ 45.9 µM); in the experiment on P388 [2], 7 µg/mL; with P388 [3], 10.2 µg/mL (≈ 40.7 µM); with P388 [4], 10.5 µg/mL; with P388 [5] it was 9 µg/mL.
On the same counts, the results for `CC1(C)CCC[C@]2(C)[C@@H]3C(=C[C@H](O)[C@@H]12)CO[C@H]3O` [DENDOCARBIN C] are above 25 µg/mL, above 25 µg/mL, above 25 µg/mL, above 25 µg/mL and above 25 µg/mL.
As for `CC1(C)CCC[C@]2(C)[C@H]3[C@H](O)OC(=O)[C@@]3(O)CC[C@@H]12` [DENDOCARBIN D], the IC50 in the experiment on P388 [1] was found to be 15 µg/mL (≈ 55.9 µM); in the experiment with P388 [2] it was 16 µg/mL; with P388 [3] it was 16 µg/mL (≈ 59.6 µM); with P388 [4], 16 µg/mL; in the experiment on P388 [5], 14 µg/mL.
Regarding `CC1(C)[C@@H](O)CC[C@]2(C)[C@H]3C(=O)OC(=O)C3=CC[C@@H]12` [DENDOCARBIN E], the IC50 in the experiment with P388 [1] was above 25 µg/mL; in the experiment with P388 [2] it was 19 µg/mL; with P388 [3], 22.5 µg/mL (≈ 85.1 µM); in the experiment with P388 [4], above 25 µg/mL; with P388 [5] it was above 25 µg/mL.
`C[C@@]1(CO)CCC[C@]2(C)[C@H]3C(=O)OC(=O)C3=CC[C@@H]12` [DENDOCARBIN F]: the IC50 is above 25 µg/mL with P388 [1]; above 25 µg/mL in the experiment with P388 [2]; above 25 µg/mL in the experiment with P388 [3]; 22 µg/mL in the experiment on P388 [4]; above 25 µg/mL with P388 [5].
As for `CC1(C)CCC[C@]2(C)[C@H]3C(=O)OC(=O)C3=C[C@H](O)[C@@H]12` [DENDOCARBIN G], the IC50 with P388 [1], in the experiment with P388 [2], in the experiment with P388 [3], in the experiment on P388 [4] and with P388 [5] was above 25 µg/mL each time.
On to `CC1(C)CCC[C@]2(C)[C@H]3C(=O)OC(=O)C3=CC[C@@H]12` [DENDOCARBIN H], for which the IC50 was 10.8 µg/mL (≈ 43.5 µM) in the experiment on P388 [1]; 10.1 µg/mL in the experiment with P388 [2]; 10.1 µg/mL (≈ 40.7 µM) in the experiment on P388 [3]; 10.5 µg/mL with P388 [4]; 8 µg/mL in the experiment with P388 [5].
Regarding `CCOC1OC(=O)C2=C1[C@@H](O)C[C@H]1C(C)(C)CCC[C@]21C` (stereo not given in full) [DENDOCARBIN I], the half-maximal inhibitory concentration (IC50) in the experiment on P388 [1] was found to be 10 µg/mL (≈ 34 µM); in the experiment with P388 [2] it was 8 µg/mL; with P388 [3] it was 10.2 µg/mL (≈ 34.6 µM); with P388 [4], 10 µg/mL; in the experiment with P388 [5], 10.2 µg/mL.
Turning to `CCO[C@H]1OC(=O)C2=C1[C@@]1(C)CCCC(C)(C)[C@@H]1C[C@H]2O` [DENDOCARBIN J], the IC50 in the experiment with P388 [1] is 17 µg/mL (≈ 57.7 µM); with P388 [2] it was 11 µg/mL; with P388 [3], 4 µg/mL (≈ 13.6 µM); in the experiment on P388 [4], 8 µg/mL; in the experiment with P388 [5], 4 µg/mL.
Regarding `CCO[C@@H]1OC(=O)C2=C1[C@@]1(C)CCCC(C)(C)[C@@H]1C[C@H]2O` [DENDOCARBIN K], the IC50 in the experiment on P388 [1] was determined as 10.5 µg/mL (≈ 35.7 µM); in the experiment on P388 [2] it was 9 µg/mL; in the experiment with P388 [3], 10.5 µg/mL (≈ 35.7 µM); in the experiment on P388 [4], 10.5 µg/mL; in the experiment on P388 [5], 9 µg/mL.
`CC1(C)CCC[C@]2(C)[C@H]3[C@H](O)OC[C@]34O[C@@H]4[C@H](O)[C@@H]12` [DENDOCARBIN N]: the IC50 with P388 [1], in the experiment with P388 [2], in the experiment with P388 [3], with P388 [4] and in the experiment on P388 [5] was above 25 µg/mL each time.
Consider `CC1(C)CCC[C@]2(C)[C@@H]3C(=CC[C@@H]12)CO[C@H]3O` [ISODRIMENINOL], for which the IC50 was 13 µg/mL (≈ 55 µM) in the experiment on P388 [1]; 18 µg/mL with P388 [2]; 22 µg/mL (≈ 93.1 µM) in the experiment on P388 [3]; 18 µg/mL in the experiment on P388 [4]; above 25 µg/mL with P388 [5].

Source of the values: ChEMBL document CHEMBL1150857, “Dendocarbins A--N, new drimane sesquiterpenes from the nudibranch Dendrodoris carbunculosa” (J Nat Prod, 2001).
